Experimental data gathered from unrelated publications.
Compare with care: the assays were run in different laboratories.
Target: Mitogen-activated protein kinase 10 (MAPK10, Homo sapiens, UniProt P53779)

N#Cc1ccc(NC(=O)Nc2ccccc2)cc1
remaining binding (cell-free assay, competition with immobilised ligand; 25 µM): 65%

CCCCC(=O)Nc1ccc(-c2ccc3ncn(CCC)c(=O)c3c2)cn1
remaining binding (binding, competition with immobilised ligand; 0.5 µM): 80%

CN1CCN(C(=O)c2ccc(NC(=O)Nc3ccc(N(C)c4ccnc(Nc5ccc(CS(C)(=O)=O)cc5)n4)cc3)cc2)CC1
remaining binding (binding; 1 µM): 8.6%

C=CC(=O)N1CCC([C@@H]2CCNc3c(C(N)=O)c(-c4ccc(Oc5ccccc5)cc4)nn32)CC1
inhibition (enzyme activity, inhibitor; 1 µM): 25%

C#Cc1cc(-c2cc(Nc3nc(N[C@@H](C)c4ccc(F)cn4)ncc3Cl)n[nH]2)ccc1C=O
inhibition (enzyme activity, inhibitor; 0.2 µM): 6.29%

CO[C@@H]1[C@H](N(C)C(=O)c2ccccc2)C[C@H]2O[C@]1(C)n1c3ccccc3c3c4c(c5c6ccccc6n2c5c31)C(=O)NC4
inhibition (enzyme activity, inhibitor; 1 µM): 33%

C[C@H]1CC[C@H](n2c3cnccc3c3cnc(Nc4ccc5c(n4)CCN(C(=O)CO)C5)nc32)CC1
remaining signal (cell-free assay; 1 µM): 2.6%

COc1ccc2oc(-c3ccc4nc(N)oc4c3)c/c(=N\c3ccccc3NC(=O)CCN)c2c1
remaining binding (binding; 1 µM): 113%

C#Cc1cnc(Nc2ccnc(CO)c2)nc1Nc1ccccc1S(C)(=O)=NC#N (stereo not shown)
remaining signal (cell-free assay; 1 µM): 91%

C1=C/COCc2cc(ccc2OCCN2CCCC2)Nc2nccc(n2)-c2cccc(c2)COC/1
remaining signal (cell-free assay; 0.1 µM): 33%
